PLCb3 inh: human PLC-beta3 inhibitors, primary screen, biochemical, fluorescence. 1-phosphatidylinositol 4,5-bisphosphate phosphodiesterase beta-3 (Homo sapiens), Q01970. inhibition, % at 12.2 µM. Purified PLC-beta3, fluorogenic substrate. actives 0.18% (n = 370,000); in the data active = inhibition above about 11%;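 also: 0% = median of compound wells on plate and 100% = full blocker control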
VIM-2 inhibitor: VIM-2 metallo-beta-lactamase inhibitors, primary screen, biochemical, epi-absorbance readout, Pseudomonas aeruginosa enzyme; purified VIM-2, nitrocefin hydrolysis, epi-absorbance fluorescence; inhibition, % at 5.6 µM; actives 0.89% (n = 290,000); AID 1527, 2009;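 active = inhibition above the mean of all tested compounds plus 3 SD, cutoff set per screening run, cut at about 7.5% in these data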;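 also: red hydrolysis product quenches plate fluorescence so inhibitors raise well fluorescence; 0% = enzyme with DMSO and 100% = DMSO without enzyme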
PLCg1 inh: PLC-gamma1 enzyme inhibitors, primary screen, biochemical, fluorescence, purified enzyme | inhibition, % at 12.2 µM | actives 0.84% (n = 370,000) | fluorogenic substrate; in the data active = inhibition above about 9.5%
Target sequence (P19174 whole entry, looked up): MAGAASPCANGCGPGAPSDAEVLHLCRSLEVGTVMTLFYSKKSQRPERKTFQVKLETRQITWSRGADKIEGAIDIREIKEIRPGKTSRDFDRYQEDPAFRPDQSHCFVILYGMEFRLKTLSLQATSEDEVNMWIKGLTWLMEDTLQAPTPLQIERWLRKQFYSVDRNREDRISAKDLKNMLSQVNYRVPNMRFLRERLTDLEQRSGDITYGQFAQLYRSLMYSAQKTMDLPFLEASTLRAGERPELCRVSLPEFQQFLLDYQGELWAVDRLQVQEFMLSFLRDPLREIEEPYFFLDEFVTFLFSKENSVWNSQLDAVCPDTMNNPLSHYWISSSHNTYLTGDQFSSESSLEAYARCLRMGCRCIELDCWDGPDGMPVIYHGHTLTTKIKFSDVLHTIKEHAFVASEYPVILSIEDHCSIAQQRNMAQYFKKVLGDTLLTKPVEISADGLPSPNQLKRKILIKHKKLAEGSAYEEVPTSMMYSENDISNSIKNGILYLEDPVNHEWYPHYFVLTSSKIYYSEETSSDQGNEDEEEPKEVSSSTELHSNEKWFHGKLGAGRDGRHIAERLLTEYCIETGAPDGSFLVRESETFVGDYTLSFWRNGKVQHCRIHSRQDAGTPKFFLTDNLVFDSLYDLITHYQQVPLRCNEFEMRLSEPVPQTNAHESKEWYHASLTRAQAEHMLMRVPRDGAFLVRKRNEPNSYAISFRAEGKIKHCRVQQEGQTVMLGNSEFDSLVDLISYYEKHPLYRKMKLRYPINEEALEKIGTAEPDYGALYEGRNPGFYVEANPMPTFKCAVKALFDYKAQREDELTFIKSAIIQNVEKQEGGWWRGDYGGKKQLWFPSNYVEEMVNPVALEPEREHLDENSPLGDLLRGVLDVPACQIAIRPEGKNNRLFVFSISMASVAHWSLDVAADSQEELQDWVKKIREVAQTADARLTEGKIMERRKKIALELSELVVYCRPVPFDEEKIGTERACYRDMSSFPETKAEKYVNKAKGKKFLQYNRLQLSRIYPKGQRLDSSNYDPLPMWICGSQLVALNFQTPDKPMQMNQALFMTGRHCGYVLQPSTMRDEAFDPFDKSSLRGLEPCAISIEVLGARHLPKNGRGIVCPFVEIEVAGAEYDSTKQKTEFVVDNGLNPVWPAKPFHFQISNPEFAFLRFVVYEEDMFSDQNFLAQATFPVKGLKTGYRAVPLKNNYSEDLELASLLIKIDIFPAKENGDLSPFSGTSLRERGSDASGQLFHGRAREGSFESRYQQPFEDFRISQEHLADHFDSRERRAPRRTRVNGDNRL
PvdQ acylase: P. aeruginosa PvdQ acylase inhibitors, primary screen, biochemical, fluorescence, plate reader and imaging, single point; purified PvdQ acylase; AID 488965, 2010; inhibition, % at 10 µM; actives 0.063% (n = 340,000); PvdQ acylase [Pseudomonas aeruginosa LESB58]; in the data active = inhibition above about 30%, passing the limit was not always enough;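 also: 0% = vehicle neutral wells and 100% = reference inhibitor wells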
IMP-1 inhibitor: IMP-1 metallo-beta-lactamase inhibitors, primary screen, biochemical, epi-absorbance readout, Pseudomonas aeruginosa enzyme; metallo-beta-lactamase IMP-1 (Pseudomonas aeruginosa); purified IMP-1, nitrocefin hydrolysis, epi-absorbance fluorescence; inhibition, % at 5.6 µM; actives 0.45% (n = 290,000); AID 1556, 2009;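 active = inhibition above the mean plus 3 SD of all compounds in the same screening run, cut at about 4.5% in these data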;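 also: 0% = IMP-1 with DMSO and 100% = DMSO wells lacking enzyme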
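assay system = purified recombinant IMP-1 metallo-beta-lactamase enzyme | schedule = 15 min preincubation plus 25 min reaction at 25 °C | signal = Epi-absorbance fluorescence, 480 nm excitation, 530 nm emission | read-out basis = percent inhibition from optical density relative to buffer-blank wells | controls = IMP-1 with DMSO as 0%, enzyme-free DMSO as 100%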
The depositor's hits bear a star. Most compounds without a hit are left out; they make up all but 2% or so of the library.

`CCCn1c(C)nc2c(c1=O)c1nc3ccccc3nc1n2CCC1=CCCCC1` gave PLCb3 inh -175, VIM-2 inhibitor 8.3*, PLCg1 inh -145, PvdQ acylase -1 and IMP-1 inhibitor -2.
`COc1ccc(OC)c(C(=O)c2c(C)oc3cc([N+](=O)[O-])c(O)c([N+](=O)[O-])c23)c1` gave PLCb3 inh -3, VIM-2 inhibitor -3, PLCg1 inh 5, PvdQ acylase 0 and IMP-1 inhibitor -4.
Cc1cccc(OCC(C)CN2CCC(C(O)(c3ccccc3)c3ccccc3)CC2)c1 (centres undefined) was read as PLCb3 inh 0 and PLCg1 inh 1.
For COC(=O)c1ccc(NC(=O)c2ccc(C)cc2)o1 the results were PLCb3 inh -3, VIM-2 inhibitor -1, PLCg1 inh -5, PvdQ acylase -14 and IMP-1 inhibitor 5.5*.
COc1ccc(CCNC(=O)c2cc3c(=O)n4ccccc4nc3n(CCCN3CCOCC3)c2=N)cc1 was read as PLCb3 inh -222, VIM-2 inhibitor 10*, PLCg1 inh -147, PvdQ acylase 0 and IMP-1 inhibitor -4.
`COc1ccc(CCC(=O)Nc2nc(-c3ccncc3)cs2)cc1` gave VIM-2 inhibitor -6 and IMP-1 inhibitor -1.
For Cc1cc(O)cc(=O)n1-c1cccc([N+](=O)[O-])c1 the results were PLCb3 inh 0 and PLCg1 inh 0.
Screening NS(=O)(=O)c1ccc(NC(=S)NNC(=O)c2ccc(Br)o2)cc1 returned PLCb3 inh -9, VIM-2 inhibitor -7, PLCg1 inh -3, PvdQ acylase -5 and IMP-1 inhibitor 5.2*.
`O=C(NCCCN1CCOCC1)c1cc2nc(-c3ccco3)cc(C(F)(F)F)n2n1` gave PLCb3 inh inactive, VIM-2 inhibitor 12*, PLCg1 inh inactive, PvdQ acylase 6 and IMP-1 inhibitor -2.
For CC(C)C[C@H]1COc2cccc(F)c2S(=O)(=O)N1C the results were PLCb3 inh -3 and PLCg1 inh 0.
Screening Oc1c(CN2CCCCC2)cc(COCc2ccccc2)c2cccnc12 returned PLCb3 inh -3, VIM-2 inhibitor 12*, PLCg1 inh -4, PvdQ acylase 1 and IMP-1 inhibitor -2.
Screening COC(=O)[C@]12C[C@H](CC(=O)NCc3ccc(OC)c(OC)c3)C(=O)N(Cc3ccc4c(c3)OCO4)C1=C[C@H](C(C)C)O[C@@H]2C1CC1 returned PLCb3 inh 1 and PLCg1 inh 6.
`O=C(c1ccc(S(=O)(=O)N2CCCCCC2)cc1)N1CCC(CN2C(=O)c3cccc4cccc(c34)C2=O)CC1` gave PLCb3 inh 1, VIM-2 inhibitor -4, PLCg1 inh 0, PvdQ acylase -10 and IMP-1 inhibitor 5.2*.
N#CC(c1ccc(Cl)cc1)c1ncc(C(F)(F)F)cc1Cl (centres undefined) was read as PLCb3 inh 2, VIM-2 inhibitor -1, PLCg1 inh 4, PvdQ acylase 57* and IMP-1 inhibitor -2.
`OCCSc1nc(-c2cccnc2)nc2ccccc12` gave PLCb3 inh -5, VIM-2 inhibitor 7.7*, PLCg1 inh 8, PvdQ acylase 1 and IMP-1 inhibitor -2.
COc1cc2sc3cc(NCC[C@@H]4CCCN4C)ccc3c(=O)c2cc1OC was read as PLCb3 inh inactive, PLCg1 inh -474 and PvdQ acylase 11.
For COC(=O)[C@]12C[C@H](CC(=O)NCCCN3CCCC3=O)C(=O)N(Cc3ccco3)C1=C[C@H](C(C)C)O[C@@H]2C1CC1 the results were PLCb3 inh 0 and PLCg1 inh -1.
Cc1ccc(NC(=O)CSc2nc3ccccc3c(=O)n2CCCC(=O)N2CCCC2)cc1 was read as PLCb3 inh 3, VIM-2 inhibitor 1, PLCg1 inh 1, PvdQ acylase -11 and IMP-1 inhibitor 10*.
`Cc1ccc2occ(/C=N/NC(=O)c3ccncc3)c(=O)c2c1` gave PLCb3 inh -8, VIM-2 inhibitor -4, PLCg1 inh -1, PvdQ acylase -10 and IMP-1 inhibitor 6.4*.

High-throughput results: PubChem, several laboratories
